What was measured:
Type in all cases: functional
MCF7 = experiment: Growth inhibition of human MCF7 cells after 48 hrs by sulforhodamine B assay; conditions: MCF7, 48 h
Method in brief: (§1)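 NCI 60-human-tumor-cell-line panel, with compounds tested over a 5-log dose range. Values are taken from dose-response curves as log10 molar concentrations: GI50 is 50% net growth inhibition, TGI is total growth inhibition, and LC50 is 50% net cell death.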

UO-31 = experiment: Growth inhibition of human UO31 cells after 48 hrs by sulforhodamine B assay; conditions: UO-31, 48 h
Method in brief: (§2)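 Run in the NCI 60-human-tumour-cell-line panel, tested over a 5-log dose range. Dose–response curves gave three values per cell line, each as a log10 molar concentration: GI50 (50% inhibition of net cell growth), TGI (total inhibition of net growth) and LC50 (50% net cell death). The mean graph midpoint is the arithmetic mean over all lines, with insensitive lines entered at the highest concentration tested.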

SK-MEL-2 = experiment: Growth inhibition of human SK-MEL-2 cells after 48 hrs by sulforhodamine B assay; conditions: SK-MEL-2, 48 h; method in brief: as §1
HL-60(TB) = experiment: Growth inhibition of human HL-60(TB) cells after 48 hrs by sulforhodamine B assay; conditions: HL-60, 48 h
Method in brief: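 Tested only on compounds active in a three-line prescreen, in the NCI 60-human-tumour-cell-line panel over a 5-log dose range. Values come from dose–response curves as log10 molar GI50, the concentration inhibiting 50% net cell growth. Log10 TGI (total growth inhibition) and log10 LC50 (50% net cell death) were derived too. Mean graph midpoints include insensitive lines at the highest concentration tested.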

EKVX = experiment: Growth inhibition of human EKVX cells after 48 hrs by sulforhodamine B assay; method in brief: as §1
SR = experiment: Growth inhibition of human SR cells after 48 hrs by sulforhodamine B assay; method in brief: as §2
OVCAR-3 = experiment: Growth inhibition of human OVCAR-3 cells after 48 hrs by sulforhodamine B assay; conditions: OVCAR-3, 48 h; method in brief: as §1
KM12 = experiment: Growth inhibition of human KM12 cells after 48 hrs by sulforhodamine B assay; conditions: KM12, 48 h; method in brief: as §1
BT-549 = experiment: Growth inhibition of human BT549 cells after 48 hrs by sulforhodamine B assay; conditions: BT-549, 48 h; method in brief: as §1
SF-539 = experiment: Growth inhibition of human SF539 cells after 48 hrs by sulforhodamine B assay; conditions: SF-539, 48 h; method in brief: as §1
HCT-15 = experiment: Growth inhibition of human HCT15 cells after 48 hrs by sulforhodamine B assay; conditions: HCT-15, 48 h; method in brief: as §1
A498 = experiment: Growth inhibition of human A498 cells after 48 hrs by sulforhodamine B assay; conditions: A498, 48 h; method in brief: as §1
HOP-62 = experiment: Growth inhibition of human HOP62 cells after 48 hrs by sulforhodamine B assay; conditions: HOP-62, 48 h; method in brief: as §1
ACHN = experiment: Growth inhibition of human ACHN cells after 48 hrs by sulforhodamine B assay
SK-OV-3 = experiment: Growth inhibition of human SKOV3 cells after 48 hrs by sulforhodamine B assay; conditions: SK-OV-3, 48 h; method in brief: as §1
UACC-62 = experiment: Growth inhibition of human UACC62 cells after 48 hrs by sulforhodamine B assay; conditions: UACC-62, 48 h; method in brief: as §2
NCI-H23 = experiment: Growth inhibition of human NCI-H23 cells after 48 hrs by sulforhodamine B assay; conditions: NCI-H23, 48 h; method in brief: as §1
SNB-75 = experiment: Growth inhibition of human SNB75 cells after 48 hrs by sulforhodamine B assay; conditions: SNB-75, 48 h; method in brief: as §2
HT-29 = experiment: Growth inhibition of human HT-29 cells after 48 hrs by sulforhodamine B assay; conditions: HT-29, 48 h; method in brief: as §1
NCI-H460 = experiment: Growth inhibition of human NCI-H460 cells after 48 hrs by sulforhodamine B assay; conditions: NCI-H460, 48 h; method in brief: as §1
[1] = Growth inhibition of human […] cells after 48 hrs by sulforhodamine B assay; method in brief: as §1
NCI-H226 = experiment: Growth inhibition of human NCI-H226 cells after 48 hrs by sulforhodamine B assay; conditions: NCI-H226, 48 h; method in brief: as §1
SF-268 = experiment: Anticancer activity against human SF268 cells assessed as cell growth at 100 uM after 48 hrs by sulforhodamine B assay; conditions: SF-268, 48 h, read-out: Activity
SNB-19 = experiment: Growth inhibition of human SNB19 cells after 48 hrs by sulforhodamine B assay; conditions: SNB-19, 48 h; method in brief: as §2
HOP-92 = experiment: Growth inhibition of human HOP92 cells after 48 hrs by sulforhodamine B assay; conditions: HOP-92, 48 h; method in brief: as §1
UACC-257 = experiment: Growth inhibition of human UACC257 cells after 48 hrs by sulforhodamine B assay; conditions: UACC-257, 48 h; method in brief: as §2
[2] = read-out: pLC50 (the source's name) (converted)

With `COc1cc(CNc2nc3cc(N)cc(N)c3nc2-c2ccccc2)cc(OC)c1OC` the GI50 (MCF7) was 1.55 µM, the CC50 (MCF7; [2]) was > 50.1 µM and the TGI (MCF7; read-out: pTGI (converted)) was > 50.1 µM. The GI50 (UO-31) was 11.2 µM, the CC50 (UO-31; [2]) was > 50.1 µM and the TGI (UO-31; read-out: pTGI (converted)) was > 50.1 µM. The GI50 (SK-MEL-2) was 16.2 µM, the CC50 (SK-MEL-2; [2]) was > 50.1 µM and the TGI (SK-MEL-2; read-out: pTGI (converted)) was > 50.1 µM. The GI50 (HL-60(TB)) was 1.26 µM, the LC50 (HL-60(TB)) was > 50.1 µM and the TGI (HL-60(TB); read-out: pTGI (converted)) was > 50.1 µM. The GI50 (EKVX) was 1.95 µM, the LC50 (50% net cell kill) (EKVX) was 27.5 µM and the TGI (EKVX; read-out: pTGI (converted)) was 8.32 µM. The GI50 (SR) was 0.891 µM, the LC50 (concentration giving 50% net cell death) (SR) was > 50.1 µM and the TGI (SR; read-out: pTGI (converted)) was > 50.1 µM. The GI50 (OVCAR-3) was 1.15 µM, the CC50 (OVCAR-3; [2]) was 18.2 µM and the TGI (OVCAR-3; read-out: pTGI (converted)) was 3.39 µM. For the same compound, the GI50 (KM12) was 0.479 µM, the LC50 (50% net cell kill) (KM12) was > 50.1 µM and the TGI (KM12; read-out: pTGI (converted)) was 10.2 µM. It also gave a GI50 (BT-549) of 3.8 µM, a CC50 (BT-549; [2]) of 27.5 µM and a TGI (BT-549; read-out: pTGI (converted)) of 11.2 µM. The GI50 (SF-539) was 1.35 µM, the LC50 (SF-539) was 26.9 µM and the TGI (SF-539; read-out: pTGI (converted)) was 7.94 µM. The GI50 (HCT-15) was 3.24 µM, the LC50 (HCT-15) was > 50.1 µM and the TGI (HCT-15; read-out: pTGI (converted)) was 13.8 µM. The GI50 (A498) was 6.31 µM, the CC50 (A498; [2]) was 33.9 µM and the TGI (A498; read-out: pTGI (converted)) was 14.8 µM. The GI50 (HOP-62) was 17 µM, the LC50 (HOP-62) was > 50.1 µM and the TGI (HOP-62; read-out: pTGI (converted)) was > 50.1 µM. The GI50 (ACHN) was 5.37 µM, the CC50 (ACHN; [2]) was 23.4 µM and the TGI (ACHN; read-out: pTGI (converted)) was 11.2 µM. It also gave a GI50 (SK-OV-3) of 5.37 µM, a CC50 (SK-OV-3; [2]) of 36.3 µM and a TGI (SK-OV-3; read-out: pTGI (converted)) of 13.8 µM. It also gave a GI50 (UACC-62) of 8.13 µM, a CC50 (UACC-62; [2]) of 29.5 µM and a TGI (UACC-62; read-out: pTGI (converted)) of 15.5 µM. It also gave a GI50 (NCI-H23) of 8.71 µM, an LC50 (50% net cell kill concentration) (NCI-H23) of 33.9 µM and a TGI (NCI-H23; read-out: pTGI (converted)) of 17 µM. For the same compound, the GI50 (SNB-75) was 0.813 µM, the LC50 (SNB-75) was > 50.1 µM and the TGI (SNB-75; read-out: pTGI (converted)) was 14.5 µM. For the same compound, the GI50 (HT-29) was 8.71 µM, the LC50 (HT-29) was 43.7 µM and the TGI (HT-29; read-out: pTGI (converted)) was 19.5 µM. For the same compound, the GI50 (NCI-H460) was 1.51 µM, the LC50 (50% net cell kill) (NCI-H460) was > 50.1 µM and the TGI (NCI-H460; read-out: pTGI (converted)) was > 50.1 µM. For the same compound, the GI50 [1] was 0.692 µM, the LC50 [1] was > 50.1 µM and the TGI ([1]; read-out: pTGI (converted)) was 3.02 µM. The GI50 (NCI-H226) was 10 µM, the LC50 (NCI-H226) was > 50.1 µM and the TGI (NCI-H226; read-out: pTGI (converted)) was 22.4 µM. The growth at 100 µM (SF-268) was 15%, the GI50 (SNB-19) was 7.24 µM and the LC50 (SNB-19) was > 50.1 µM. For the same compound, the TGI (SNB-19; read-out: pTGI (converted)) was 20.9 µM, the GI50 (HOP-92) was 1.2 µM and the LC50 (50% net cell death) (HOP-92) was > 50.1 µM. The TGI (HOP-92; read-out: pTGI (converted)) was 3.09 µM, the GI50 (UACC-257) was 3.47 µM and the CC50 (UACC-257; [2]) was 27.5 µM. The TGI (UACC-257; read-out: pTGI (converted)) was 10.7 µM.

From ChEMBL document CHEMBL1137710, “Synthesis and in vitro antitumor activity of new quinoxaline derivatives” (2009)
